Active and inactive are the calls of the source. The rule behind the calls is not given here.
Experiments:
OVCAR-3 = experiment: Cytotoxicity against human OVCAR3 cells after 48 hrs by SRB assay; type: functional; conditions: for GI50: OVCAR-3, 48 h
In short: (§1)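 NCI-60 human cancer cell line screen. Five-concentration testing across 0.01 to 100 μM, done only for compounds selected from a one-concentration preliminary test. Read-out was GI50.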

UACC-62 = experiment: Cytotoxicity against human UACC62 cells after 48 hrs by SRB assay; type: functional; conditions: for GI50: UACC-62, 48 h; in short: as §1
MCF7 = experiment: Cytotoxicity against human MCF7 cells after 48 hrs by SRB assay; type: functional; conditions: for GI50: MCF7, 48 h; in short: as §1
SF-539 = experiment: Cytotoxicity against human SF539 cells after 48 hrs by SRB assay; type: functional; conditions: for GI50: SF-539, 48 h; in short: as §1
[1] = biological target: Tyrosyl-DNA phosphodiesterase 1 (Homo sapiens, UniProt Q9NUW8); experiment: Inhibition of recombinant Tdp1 (unknown origin) assessed as decrease in hydrolysis of phosphodiester linkage between tyrosine residue and the 3' end of 5'-[32P]-DNA after 15 mins by PAGE analysis
Chain of Tyrosyl-DNA phosphodiesterase 1 (Q9NUW8 whole entry): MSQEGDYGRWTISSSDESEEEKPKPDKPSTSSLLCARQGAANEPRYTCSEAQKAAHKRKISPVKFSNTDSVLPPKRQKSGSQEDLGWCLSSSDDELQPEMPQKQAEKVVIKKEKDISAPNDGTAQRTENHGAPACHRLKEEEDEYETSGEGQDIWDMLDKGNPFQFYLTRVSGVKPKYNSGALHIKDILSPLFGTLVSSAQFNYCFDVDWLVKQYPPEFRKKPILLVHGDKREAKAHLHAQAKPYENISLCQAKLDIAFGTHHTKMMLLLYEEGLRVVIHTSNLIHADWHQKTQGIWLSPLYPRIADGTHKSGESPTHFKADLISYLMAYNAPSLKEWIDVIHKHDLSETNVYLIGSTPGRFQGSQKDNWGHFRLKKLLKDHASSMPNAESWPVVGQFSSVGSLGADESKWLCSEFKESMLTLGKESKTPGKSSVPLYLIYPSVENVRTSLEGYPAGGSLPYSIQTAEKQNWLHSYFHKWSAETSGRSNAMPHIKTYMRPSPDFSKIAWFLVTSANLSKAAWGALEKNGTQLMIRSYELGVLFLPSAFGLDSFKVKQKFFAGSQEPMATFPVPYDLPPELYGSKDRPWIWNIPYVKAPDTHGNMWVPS
In short: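 The substrate was 5′-32P single-stranded oligo N14Y carrying a 3′-phosphotyrosine, at 1 nM, with 10 pM recombinant Tdp1. Products were run on 16% denaturing PAGE with phosphorimaging.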

[2] = biological target: T1, Tyrosyl-DNA phosphodiesterase 2 (Homo sapiens, UniProt O95551); experiment: (§2) Inhibition of recombinant human Tdp2 assessed as decrease in alpha 32P-cordycepin-3'-labeled DNA breaks after 15 mins by PAGE analysis
T1 sequence (O95551 whole entry): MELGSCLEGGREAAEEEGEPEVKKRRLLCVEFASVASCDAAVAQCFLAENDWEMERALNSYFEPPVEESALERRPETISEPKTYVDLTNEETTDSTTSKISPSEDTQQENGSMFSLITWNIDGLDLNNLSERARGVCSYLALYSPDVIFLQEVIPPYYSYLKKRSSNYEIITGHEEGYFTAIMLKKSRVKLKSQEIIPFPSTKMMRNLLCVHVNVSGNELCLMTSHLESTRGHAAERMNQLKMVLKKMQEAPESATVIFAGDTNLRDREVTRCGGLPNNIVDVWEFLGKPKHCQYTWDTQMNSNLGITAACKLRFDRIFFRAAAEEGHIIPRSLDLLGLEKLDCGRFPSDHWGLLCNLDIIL
In short: (§3)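 The substrate was the 18-mer single-stranded TY18 oligo, α32P-cordycepin-3′-labeled, at 1 nM, with 25 pM recombinant human Tdp2. Products were run on 16% denaturing PAGE.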

[3] = biological target: T2, Tyrosyl-DNA phosphodiesterase 2 (Homo sapiens) (UniProt O95551); experiment: as §2; in short: as §3
T2 sequence (whole entry): T1 sequence (O95551 whole entry)

HOP-62 = experiment: Cytotoxicity against human HOP62 cells after 48 hrs by SRB assay; type: functional; conditions: for GI50: HOP-62, 48 h; in short: as §1
SN12C = experiment: Cytotoxicity against human SN12C cells after 48 hrs by SRB assay; type: functional; in short: as §1
[4] = biological target: T3, DNA topoisomerase 1 (Homo sapiens) (UniProt P11387); experiment: Inhibition of recombinant Top1 (unknown origin) assessed as increase in [32P]-DNA breaks after 20 mins by PAGE analysis
T3 sequence (whole entry): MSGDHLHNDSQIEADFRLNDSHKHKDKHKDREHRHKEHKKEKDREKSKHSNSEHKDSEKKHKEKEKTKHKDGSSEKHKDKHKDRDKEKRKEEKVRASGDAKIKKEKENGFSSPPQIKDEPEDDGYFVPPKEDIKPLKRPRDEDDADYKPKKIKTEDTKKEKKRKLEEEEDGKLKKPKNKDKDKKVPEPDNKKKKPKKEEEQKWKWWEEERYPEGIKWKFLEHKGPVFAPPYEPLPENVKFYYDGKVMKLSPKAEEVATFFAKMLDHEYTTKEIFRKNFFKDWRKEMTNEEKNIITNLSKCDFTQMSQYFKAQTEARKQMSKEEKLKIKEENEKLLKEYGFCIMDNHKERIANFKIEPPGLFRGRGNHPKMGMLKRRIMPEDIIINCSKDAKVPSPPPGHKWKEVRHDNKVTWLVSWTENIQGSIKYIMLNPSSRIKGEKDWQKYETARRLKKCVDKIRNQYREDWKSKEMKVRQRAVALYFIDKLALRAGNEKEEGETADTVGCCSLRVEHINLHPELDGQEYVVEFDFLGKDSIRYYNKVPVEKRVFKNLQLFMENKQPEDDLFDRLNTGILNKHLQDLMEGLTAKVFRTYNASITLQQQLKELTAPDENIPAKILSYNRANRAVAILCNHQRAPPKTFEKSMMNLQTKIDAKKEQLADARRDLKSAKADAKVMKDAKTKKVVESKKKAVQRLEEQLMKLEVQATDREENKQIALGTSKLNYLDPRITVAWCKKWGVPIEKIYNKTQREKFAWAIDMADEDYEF
In short: (§4)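 The substrate was a 3′-32P 117-bp oligonucleotide holding Top1 cleavage sites, at about 2 nM, with recombinant Top1. Compounds were tested at 0.1, 1.0, 10 and 100 μM. Reactions were stopped with 0.5% SDS and run on 20% denaturing PAGE.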

[5] = biological target: T3, DNA topoisomerase 1 (Homo sapiens); experiment: Inhibition of recombinant Top1 (unknown origin) assessed as increase in [32P]-DNA breaks at 0.1 to 100 uM after 20 mins by PAGE analysis; in short: as §4
PBMC = experiment: Induction of DNA damage in human PBMC assessed as formation of gamma-H2AX foci at 100 to 1000 nM after 2 hrs by DAPI staining-based confocal microscopy; type: cell-based; conditions: 1 µM
In short: (§5)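 Freshly purified human PBMCs (from healthy donors) or CCRF-CEM leukemia cells were used at 2 mil/mL in RPMI 1640 with 10% FBS, penicillin and streptomycin. Cells were dosed at 100 nM and 1 μM for 2 h at 37 °C. They were then fixed in 2% paraformaldehyde, cytospun and blocked in 5% BSA. Staining used anti-γ-H2AX with an Alexa 488 secondary and DAPI, and foci were imaged by confocal microscopy.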

CCRF-CEM = experiment: Induction of DNA damage in human CCRF-CEM cells assessed as formation of gamma-H2AX foci at 100 to 1000 nM after 2 hrs by DAPI staining-based confocal microscopy; type: functional, cell-based; in short: as §5

SMILES	GI50 (OVCAR-3) [nM]	GI50 (UACC-62) [nM]	GI50 (MCF7) [nM]	GI50 (SF-539) [nM]	IC50 [1] [nM]	inhibition [1]	IC50 [2] [nM]	inhibition [3]	GI50 (HOP-62) [nM]	GI50 (SN12C) [nM]	inhibition [4]	inhibition [5]	Activity (PBMC)	Activity (CCRF-CEM)	Activity (OVCAR-3)	Activity (UACC-62)	Activity (MCF7)	Activity (SF-539)	Activity (HOP-62)	Activity (SN12C)
COc1cnc2c(c1)C(=O)c1c-2n(CCCN2CCCC2)c(=O)c2cc([N+](=O)[O-])ccc12	59	15	< 10	31	1000 to 12000	Dose-dependent effect	37000 to 111000	Dose-dependent effect	< 10	36	Active	–	–	–	–	–	–	–	–	–
CNCCCn1c2c(c3ccc([N+](=O)[O-])cc3c1=O)C(=O)c1cc(OC)cnc1-2	174	20	1060	51	1000 to 12000	Dose-dependent effect	37000 to 111000	Dose-dependent effect	30	46	Active	–	–	–	–	–	–	–	–	–
COc1cnc2c(c1)C(=O)c1c-2n(CCCNCCN2CCOCC2)c(=O)c2cc([N+](=O)[O-])ccc12	315	44	32	311	12000 to 37000	Dose-dependent effect	37000 to 111000	Dose-dependent effect	150	80	–	Active	–	–	–	–	–	–	–	–
COc1cnc2c(c1)C(=O)c1c-2n(CCCN2CCNCC2)c(=O)c2cc([N+](=O)[O-])ccc12	1190	175	36	355	12000 to 37000	Dose-dependent effect	37000 to 111000	Dose-dependent effect	65	230	Active	–	–	–	–	–	–	–	–	–
CC[C@@]1(O)C(=O)OCc2c1cc1n(c2=O)Cc2cc3ccccc3nc2-1 [CAMPTOTHECIN]	–	< 10	13	< 10	–	–	–	–	< 10	–	–	–	Non-Toxic	Active	–	–	–	–	–	–
COc1cnc2c(c1)C(=O)c1c-2n(CCCN2CCN(C)CC2)c(=O)c2cc([N+](=O)[O-])ccc12	171	183	16	191	12000 to 37000	Dose-dependent effect	12000 to 37000	Dose-dependent effect	81	214	Active	–	–	–	–	–	–	–	–	–
COc1cnc2c(c1)C(=O)c1c-2n(CCCN2CCC(N)CC2)c(=O)c2cc([N+](=O)[O-])ccc12	–	–	–	–	1000 to 12000	Dose-dependent effect	1000 to 12000	Dose-dependent effect	–	–	Active	–	Non-Toxic	Active	inactive	inactive	inactive	inactive	inactive	inactive
COc1cnc2c(c1)C(=O)c1c-2n(CCCN2CCN(CCO)CC2)c(=O)c2cc([N+](=O)[O-])ccc12	1460	1220	142	1700	> 111000	Dose-dependent effect	> 111000	Dose-dependent effect	2760	–	Active	–	–	–	–	–	–	–	–	–
CCNCCCn1c2c(c3ccc([N+](=O)[O-])cc3c1=O)C(=O)c1cc(OC)cnc1-2	62	27	19	70	1000 to 12000	Dose-dependent effect	37000 to 111000	Dose-dependent effect	107	53	–	Active	Non-Toxic	Active	–	–	–	–	–	–
COc1cnc2c(c1)C(=O)c1c-2n(CCCBr)c(=O)c2cc([N+](=O)[O-])ccc12	248	82	46	279	12000 to 37000	Dose-dependent effect	37000 to 111000	Dose-dependent effect	58	269	Active	–	–	–	–	–	–	–	–	–
COc1cnc2c(c1)C(=O)c1c-2n(CCCNC(C)C)c(=O)c2cc([N+](=O)[O-])ccc12	82	19	12	51	12000 to 37000	Dose-dependent effect	37000 to 111000	Dose-dependent effect	85	39	–	Active	Non-Toxic	Active	–	–	–	–	–	–

— ChEMBL document CHEMBL4007513, “Synthesis and Biological Evaluation of the First Triple Inhibitors of Human Topoisomerase 1, Tyrosyl-DNA Phosphodiesterase 1 (Tdp1), and Tyrosyl-DNA Phosphodiesterase 2 (Tdp2)” (J Med Chem, 2017)
